Screening data (PubChem)
TRPC4 act: opens the mouse TRPC4 cation channel; Q9QUQ5; HEK293 TRPC4beta/mu-opioid, Fluo4 calcium fluorescence; stronger effect = higher value; B-score at 10 µM; actives 0.49% (n = 310,000); AID 2237;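 active means B-score above 5 SD of library B-scores, and initial fluorescence ratio not above library mean plus 5 SD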;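 further: positive B-score marks a calcium rise read as TRPC4 activation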
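Assay system: HEK293 cells stably co-expressing mouse TRPC4beta and mu-opioid receptor / Timing: Fluo4 dye loading 45 min at room temperature, 110 s recording / Signal: Fluo4 calcium-sensitive dye fluorescence, kinetic, 1 Hz baseline / Read-out: integrated baseline-normalised fluorescence ratio, converted to per-well B score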
TRPC4 PAM: TRPC4 (mouse) allosteric potentiation; Q9QUQ5; HEK293 TRPC4beta/mu-opioid, DAMGO EC20, Fluo-4 Ca2+ flux; stronger effect = higher value; B-score at 10 µM; actives 0.42% (n = 310,000); AID 2227;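 active means B-score of calcium response area above 5 SD of library B-scores, with initial fluorescence ratio within 5 SD of library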;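 further: B-score of integrated fluorescence ratio over time as area under calcium response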
TRPC4 inh: TRPC4 (mouse) channel inhibition; HEK293 TRPC4beta/mu-opioid, DAMGO-evoked Fluo4 calcium flux; stronger effect = lower value; B-score at 10 µM; actives 0.39% (n = 300,000); AID 2247;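 active means B-score over 3 SD under the library average, no early fluorescence shift, positive overall ratio signal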
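Assay system: HEK293 cells with stable TRPC4beta plus mu-opioid receptor expression. Dosing: single dose. Measured by: Fluo4 Ca2+ flux fluorescence. Also added: DAMGO in two steps, submaximal then maximal. Read-out: B score from integrated Fluo4 fluorescence ratio.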
TRPC6 act: activators of mouse TRPC6 channel; HEK293-TRPC6 membrane potential dye fluorescence; stronger effect = higher value; B-score at 10 µM; actives 0.13% (n = 310,000); AID 2550;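 active means B-score of the integrated fluorescence ratio above library mean plus 3 SD, and starting fluorescence ratio within library mean plus 5 SD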;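 further: higher score means more depolarization so channel activation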
Target sequence (Q61143 whole entry, looked up): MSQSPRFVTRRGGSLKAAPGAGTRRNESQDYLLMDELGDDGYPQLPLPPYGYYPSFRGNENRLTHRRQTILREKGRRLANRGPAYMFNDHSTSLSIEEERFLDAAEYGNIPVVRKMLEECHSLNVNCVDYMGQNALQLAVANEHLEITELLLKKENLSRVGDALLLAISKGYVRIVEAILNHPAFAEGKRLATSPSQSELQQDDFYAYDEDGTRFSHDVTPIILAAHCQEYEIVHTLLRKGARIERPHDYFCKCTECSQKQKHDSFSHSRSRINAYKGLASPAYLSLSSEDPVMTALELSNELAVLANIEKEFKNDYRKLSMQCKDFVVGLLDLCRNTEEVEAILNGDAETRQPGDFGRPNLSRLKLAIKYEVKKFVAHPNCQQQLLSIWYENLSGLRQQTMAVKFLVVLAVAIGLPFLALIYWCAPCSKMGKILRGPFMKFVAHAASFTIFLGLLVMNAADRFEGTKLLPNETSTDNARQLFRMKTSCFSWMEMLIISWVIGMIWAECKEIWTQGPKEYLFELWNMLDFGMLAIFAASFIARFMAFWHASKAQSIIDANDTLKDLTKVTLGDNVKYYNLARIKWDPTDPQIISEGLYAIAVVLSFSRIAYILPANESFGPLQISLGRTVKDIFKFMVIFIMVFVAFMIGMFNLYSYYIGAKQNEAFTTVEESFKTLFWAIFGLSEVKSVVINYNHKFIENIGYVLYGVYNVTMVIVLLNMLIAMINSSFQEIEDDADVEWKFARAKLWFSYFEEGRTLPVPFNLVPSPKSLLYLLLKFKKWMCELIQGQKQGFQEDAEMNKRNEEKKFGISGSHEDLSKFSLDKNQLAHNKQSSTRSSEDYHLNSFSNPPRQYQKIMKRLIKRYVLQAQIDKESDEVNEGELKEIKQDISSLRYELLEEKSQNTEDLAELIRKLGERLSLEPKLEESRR
TRPC6 inh: inhibitors of mouse TRPC6 channel; HEK293-TRPC6, membrane potential dye, ACh-evoked depolarization; stronger effect = lower value; actives 1.1% (n = 310,000); B-score at 10 µM;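 active means B-score under library mean minus 3 SD, initial fluorescence not abnormally high, positive integrated signal ratio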;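 further: B-score derived from integrated fluorescence ratio over the kinetic read; more negative B-score means stronger inhibition of depolarization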
* marks the source's active call; other numbers are inactive results. Compounds with a hit are over-represented: about 2.3% of the library has one in this group of screens.

Results for CN1CCN(c2ccc(NC(=O)COc3ccc4ccccc4c3)cc2)CC1 ?
TRPC4 act: inactive; TRPC4 PAM: inactive; TRPC4 inh: inactive; TRPC6 act: inactive; TRPC6 inh: inactive

What do the screens show for `CCc1nnc(NC(=O)[C@@H](NC(=O)c2cc(OC)cc(OC)c2)C(C)C)s1`?
TRPC4 act: inactive; TRPC4 PAM: inactive; TRPC4 inh: inactive; TRPC6 act: inactive; TRPC6 inh: inactive

What do the screens show for `Cc1cccn2c(=O)c3cc(S(=O)(=O)c4ccc(F)cc4)c(=N)n(Cc4ccco4)c3nc12`?
TRPC4 act: inactive; TRPC4 PAM: inactive; TRPC4 inh: inactive; TRPC6 act: inactive; TRPC6 inh: inactive

How did Cc1ccc(-c2cc(C(=O)Nc3nccs3)c3ccccc3n2)c(C)c1 do in these assays?
TRPC4 act: inactive; TRPC4 PAM: inactive; TRPC4 inh: inactive; TRPC6 act: inactive; TRPC6 inh: inactive

What do the screens show for `CCOc1ccc(NC(=O)c2c[nH]n3c(=O)cc(C4CCN(C(=O)OC(C)(C)C)CC4)nc23)cc1`?
TRPC4 act: inactive; TRPC4 PAM: inactive; TRPC4 inh: -7*; TRPC6 act: inactive; TRPC6 inh: inactive

How did COc1cccc(OC)c1OCCCNC1CCCC1 do in these assays?
TRPC4 act: inactive; TRPC4 PAM: inactive; TRPC4 inh: inactive; TRPC6 act: inactive; TRPC6 inh: inactive

How did C=CCc1cc(Cl)ccc1OCCn1ccnc1 do in these assays?
TRPC4 act: 116*; TRPC4 PAM: 14*; TRPC4 inh: inactive; TRPC6 act: inactive; TRPC6 inh: inactive

What do the screens show for `CCCC1=C(C(=O)OCC)C(c2cc(Cl)cc(OC)c2OCC(=O)OCC)NC(=O)N1` (stereo not drawn)?
TRPC4 act: inactive; TRPC4 PAM: 22*; TRPC4 inh: inactive; TRPC6 act: inactive; TRPC6 inh: inactive

Results for COc1ccc(NC(=O)CN(C)CCOc2ccc(Cl)cc2)cc1OC ?
TRPC4 act: inactive; TRPC4 PAM: 15*; TRPC4 inh: inactive; TRPC6 act: inactive; TRPC6 inh: inactive

What do the screens show for `O=C(N/N=C/c1ccccc1OC(F)F)NC1CCCCC1`?
TRPC4 act: inactive; TRPC4 PAM: inactive; TRPC4 inh: inactive; TRPC6 act: inactive; TRPC6 inh: inactive

How did COC(=O)c1cc(S(=O)(=O)C(C)C)c(S(C)=O)s1 (stereo not drawn) do in these assays?
TRPC4 act: inactive; TRPC4 PAM: inactive; TRPC4 inh: inactive; TRPC6 act: inactive; TRPC6 inh: inactive

How did COc1ccc(NC(=O)/C(C#N)=C\c2ccc(-c3cc(C(=O)O)ccc3C)o2)cc1 do in these assays?
TRPC4 act: inactive; TRPC4 PAM: inactive; TRPC4 inh: inactive; TRPC6 act: inactive; TRPC6 inh: inactive

What do the screens show for `O=C(Nc1ccc(S(=O)(=O)N2CCOCC2)cc1)C1CC(=O)N(c2ccc(F)cc2)C1` (stereo not drawn)?
TRPC4 act: inactive; TRPC4 PAM: inactive; TRPC4 inh: inactive; TRPC6 act: inactive; TRPC6 inh: inactive

How did CC(C)(C)NCC(O)CON=C1c2ccccc2-c2ccccc21 (stereo not drawn) do in these assays?
TRPC4 act: inactive; TRPC4 PAM: 10*; TRPC4 inh: inactive; TRPC6 act: inactive; TRPC6 inh: inactive

How did CCN1CCN(c2ccc(S(=O)(=O)N3CCCCC3)cc2NC(=O)COc2ccc(F)cc2Cl)CC1 do in these assays?
TRPC4 act: inactive; TRPC4 PAM: 12*; TRPC4 inh: inactive; TRPC6 act: inactive; TRPC6 inh: inactive

Results for CCC(C)[C@H](Nc1nc(-c2ccccc2)nc2c1oc1ccccc12)C(=O)O (stereo partly drawn) ?
TRPC4 act: inactive; TRPC4 PAM: inactive; TRPC4 inh: -6*; TRPC6 act: inactive; TRPC6 inh: inactive

What do the screens show for `O=C(O)CSCC(=O)N1CCN(S(=O)(=O)c2cc(Cl)cc(Cl)c2)CC1`?
TRPC4 act: inactive; TRPC4 PAM: inactive; TRPC4 inh: inactive; TRPC6 act: inactive; TRPC6 inh: inactive

Results for CCCCN(C)CCC(=O)Nc1ccc2c(c1)CCC2 ?
TRPC4 act: 63*; TRPC4 PAM: inactive; TRPC4 inh: inactive; TRPC6 act: inactive; TRPC6 inh: inactive

What do the screens show for `Cc1csc(NC(=O)CS(=O)(=O)Cc2ccccc2)n1`?
TRPC4 act: inactive; TRPC4 PAM: inactive; TRPC4 inh: inactive; TRPC6 act: inactive; TRPC6 inh: inactive

How did O=C(N/N=C/c1ccc(Br)o1)/C(=C/c1ccc([N+](=O)[O-])cc1)NC(=O)c1ccccc1 do in these assays?
TRPC4 act: inactive; TRPC4 PAM: inactive; TRPC4 inh: inactive; TRPC6 act: inactive; TRPC6 inh: inactive

How did COc1cc(/C=C2\SC(=O)N(c3ccccc3Cl)C2=O)cc([N+](=O)[O-])c1O do in these assays?
TRPC4 act: inactive; TRPC4 PAM: inactive; TRPC4 inh: -9*; TRPC6 act: inactive; TRPC6 inh: inactive

How did COc1ccc2c(c1)c1ncn(CCCN3CCOCC3)c(=O)c1n2C do in these assays?
TRPC4 act: inactive; TRPC4 PAM: 13*; TRPC4 inh: inactive; TRPC6 act: inactive; TRPC6 inh: inactive

How did CN(CC(=O)Nc1ccc(SC(F)F)cc1)C1CCCCC1 do in these assays?
TRPC4 act: inactive; TRPC4 PAM: inactive; TRPC4 inh: -6*; TRPC6 act: inactive; TRPC6 inh: inactive

Results for COc1ccc(Oc2nc(-c3ccccn3)ncc2OC)cc1 ?
TRPC4 act: inactive; TRPC4 PAM: inactive; TRPC4 inh: inactive; TRPC6 act: inactive; TRPC6 inh: inactive

What do the screens show for `Cc1cc(C)c(S(=O)(=O)N2CCN(C)CC2)c(C)c1`?
TRPC4 act: inactive; TRPC4 PAM: 21*; TRPC4 inh: inactive; TRPC6 act: inactive; TRPC6 inh: inactive

What do the screens show for `Cc1cc2nc(CSc3ccccc3)cc(=O)n2[nH]1`?
TRPC4 act: inactive; TRPC4 PAM: inactive; TRPC4 inh: inactive; TRPC6 act: inactive; TRPC6 inh: inactive

How did CCC(=O)c1ccc(N2CCN(C(=O)c3ccccc3Br)CC2)c(F)c1 do in these assays?
TRPC4 act: inactive; TRPC4 PAM: 28*; TRPC4 inh: inactive; TRPC6 act: inactive; TRPC6 inh: inactive

Results for COc1ccc(N(CC(=O)NC2CCCCC2)C(=O)CNC(=O)c2cccs2)cc1OC ?
TRPC4 act: inactive; TRPC4 PAM: inactive; TRPC4 inh: inactive; TRPC6 act: inactive; TRPC6 inh: inactive

Results for CN(CC(=O)Nc1sc2c(c1C#N)CCCCC2)Cc1nc2ccccc2c(=O)[nH]1 ?
TRPC4 act: inactive; TRPC4 PAM: 16*; TRPC4 inh: inactive; TRPC6 act: inactive; TRPC6 inh: inactive
